Assays:
Type in all cases: functional
CCRF-CEM = experiment: Antitumor activity against human CCRF-CEM cells after 48 hrs by Sulforhodamine B assay
Outline: (§1)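 NCI 60-cell-line screen. Secondary five-dose test at 100, 10, 1.0, 0.1 and 0.01 µM with continuous drug exposure for 48 h. Cell growth was estimated by sulforhodamine B protein staining. […] LC50 was also reported.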

HL-60(TB) = experiment: Antitumor activity against human HL-60(TB) cells after 48 hrs by Sulforhodamine B assay; conditions: HL-60, 48 h; outline: as §1
[1] = Antitumor activity against human MOLT4 cells after 48 hrs by Sulforhodamine B assay; conditions: MOLT-4, 48 h; outline: as §1
[2] = Antitumor activity against human RPMI8226 cells after 48 hrs by Sulforhodamine B assay; conditions: RPMI-8226, 48 h; outline: as §1
SR = experiment: Antitumor activity against human SR cells after 48 hrs by Sulforhodamine B assay; outline: as §1
HOP-62 = experiment: Antitumor activity against human HOP62 cells after 48 hrs by Sulforhodamine B assay; conditions: HOP-62, 48 h; outline: as §1
[3] = Antitumor activity against human HOP92 cells after 48 hrs by Sulforhodamine B assay; conditions: HOP-92, 48 h; outline: as §1
NCI-H226 = experiment: Antitumor activity against human NCI-H226 cells after 48 hrs by Sulforhodamine B assay; conditions: NCI-H226, 48 h; outline: as §1
NCI-H23 = experiment: Antitumor activity against human NCI-H23 cells after 48 hrs by Sulforhodamine B assay; conditions: NCI-H23, 48 h; outline: as §1
NCI-H460 = experiment: Antitumor activity against human NCI-H460 cells after 48 hrs by Sulforhodamine B assay; conditions: NCI-H460, 48 h; outline: as §1
NCI-H522 = experiment: Antitumor activity against human NCI-H522 cells after 48 hrs by Sulforhodamine B assay; conditions: NCI-H522, 48 h; outline: as §1
[4] = Antitumor activity against human COLO205 cells after 48 hrs by Sulforhodamine B assay; conditions: COLO 205, 48 h; outline: as §1
[5] = Antitumor activity against human HCC2998 cells after 48 hrs by Sulforhodamine B assay; conditions: HCC 2998, 48 h; outline: as §1
[6] = Antitumor activity against human HCT116 cells after 48 hrs by Sulforhodamine B assay; conditions: HCT-116, 48 h; outline: as §1
[7] = Antitumor activity against human HCT15 cells after 48 hrs by Sulforhodamine B assay; conditions: HCT-15, 48 h; outline: as §1
KM12 = experiment: Antitumor activity against human KM12 cells after 48 hrs by Sulforhodamine B assay; conditions: KM12, 48 h; outline: as §1
SF-268 = experiment: Antitumor activity against human SF268 cells after 48 hrs by Sulforhodamine B assay; conditions: SF-268, 48 h; outline: as §1
[8] = Antitumor activity against human SF295 cells after 48 hrs by Sulforhodamine B assay; conditions: SF-295, 48 h; outline: as §1
SNB-19 = experiment: Antitumor activity against human SNB19 cells after 48 hrs by Sulforhodamine B assay; conditions: SNB-19, 48 h; outline: as §1
SNB-75 = experiment: Antitumor activity against human SNB75 cells after 48 hrs by Sulforhodamine B assay; conditions: SNB-75, 48 h; outline: as §1
M14 = experiment: Antitumor activity against human M14 cells after 48 hrs by Sulforhodamine B assay; conditions: M14, 48 h; outline: as §1
MDA-MB-435 = experiment: Antitumor activity against human MDA-MB-435 cells after 48 hrs by Sulforhodamine B assay; conditions: MDA-MB-435, 48 h; outline: as §1
SK-MEL-2 = experiment: Antitumor activity against human SK-MEL-2 cells after 48 hrs by Sulforhodamine B assay; conditions: SK-MEL-2, 48 h; outline: as §1
SK-MEL-28 = experiment: Antitumor activity against human SK-MEL-28 cells after 48 hrs by Sulforhodamine B assay; conditions: SK-MEL-28, 48 h; outline: as §1
SK-MEL-5 = experiment: Antitumor activity against human SK-MEL-5 cells after 48 hrs by Sulforhodamine B assay; conditions: SK-MEL-5, 48 h; outline: as §1
[9] = Antitumor activity against human UACC257 cells after 48 hrs by Sulforhodamine B assay; conditions: UACC-257, 48 h; outline: as §1
[10] = Antitumor activity against human UACC62 cells after 48 hrs by Sulforhodamine B assay; conditions: UACC-62, 48 h; outline: as §1
IGROV-1 = experiment: Antitumor activity against human IGROV1 cells after 48 hrs by Sulforhodamine B assay; conditions: IGROV-1, 48 h; outline: as §1
[11] = Antitumor activity against human OVCAR5 cells after 48 hrs by Sulforhodamine B assay; conditions: OVCAR-5, 48 h; outline: as §1
[12] = Antitumor activity against human NCI-ADR-RES cells after 48 hrs by Sulforhodamine B assay; outline: as §1
[13] = Antitumor activity against human SKOV3 cells after 48 hrs by Sulforhodamine B assay; conditions: SK-OV-3, 48 h; outline: as §1
[14] = Antitumor activity against human PC3 cells after 48 hrs by Sulforhodamine B assay; conditions: PC-3, 48 h; outline: as §1
DU-145 = experiment: Antitumor activity against human DU145 cells after 48 hrs by Sulforhodamine B assay; conditions: DU-145, 48 h; outline: as §1
MCF7 = experiment: Antitumor activity against human MCF7 cells after 48 hrs by Sulforhodamine B assay; conditions: MCF7, 48 h; outline: as §1
MDA-MB-231 = experiment: Antitumor activity against human MDA-MB-231 cells after 48 hrs by Sulforhodamine B assay; conditions: MDA-MB-231, 48 h; outline: as §1
[15] = Antitumor activity against human Hs 578T cells after 48 hrs by Sulforhodamine B assay; outline: as §1
[16] = Antitumor activity against human BT549 cells after 48 hrs by Sulforhodamine B assay; conditions: BT-549, 48 h; outline: as §1
T47D = experiment: Antitumor activity against human T47D cells after 48 hrs by Sulforhodamine B assay; outline: as §1
MDA-MB-468 = experiment: Antitumor activity against human MDA-MB-468 cells after 48 hrs by Sulforhodamine B assay; conditions: MDA-MB-468, 48 h; outline: as §1
[17] = read-out: LC50 (the source's name)

Which results are given for `Nc1ncnc2c1N=C(c1ccc3c(c1)OCO3)CC(c1sc(Cl)nc1Cl)N2` (stereo not drawn)?
GI50 (CCRF-CEM): 3.02 µM; CC50 (CCRF-CEM; [17]): > 100 µM; GI50 (HL-60(TB)): 36.1 µM; CC50 (HL-60(TB); [17]): > 100 µM; GI50 [1]: 5.91 µM; LC50 [1]: > 100 µM; GI50 [2]: 4.66 µM; LC50 (concentration causing 50% net cell kill) [2]: > 100 µM; GI50 (SR): 1.9 µM; CC50 (SR; [17]): > 100 µM; GI50 (HOP-62): 5.32 µM; LC50 (concentration giving 50% net cell kill) (HOP-62): 62.6 µM; GI50 [3]: 4.25 µM; CC50 [3, 17]: 77.5 µM; GI50 (NCI-H226): 17.7 µM; CC50 (NCI-H226; [17]): > 100 µM; GI50 (NCI-H23): 8.87 µM; LC50 (NCI-H23): > 100 µM; GI50 (NCI-H460): 3.99 µM; LC50 (NCI-H460): > 100 µM; GI50 (NCI-H522): 2.51 µM; CC50 (NCI-H522; [17]): 55.3 µM; GI50 [4]: 3.48 µM; CC50 [4, 17]: 45.6 µM; GI50 [5]: 6.11 µM; CC50 [5, 17]: 48.8 µM; GI50 [6]: 3.42 µM; CC50 [6, 17]: 44.5 µM; GI50 [7]: 1.07 µM; CC50 [7, 17]: > 100 µM; GI50 (KM12): 3.93 µM; CC50 (KM12; [17]): 73.6 µM; GI50 (SF-268): 9.84 µM; CC50 (SF-268; [17]): 92.2 µM; GI50 [8]: 2.21 µM; CC50 [8, 17]: 39.8 µM; GI50 (SNB-19): 4.83 µM; LC50 (SNB-19): > 100 µM; GI50 (SNB-75): 1.39 µM; LC50 (concentration killing 50% of cells) (SNB-75): 61.4 µM; GI50 (M14): 2.01 µM; CC50 (M14; [17]): 44.6 µM; GI50 (MDA-MB-435): 0.35 µM; CC50 (MDA-MB-435; [17]): 48.4 µM; GI50 (SK-MEL-2): 5.19 µM; LC50 (SK-MEL-2): 48.6 µM; GI50 (SK-MEL-28): 7.63 µM; LC50 (SK-MEL-28): 91.6 µM; GI50 (SK-MEL-5): 3.43 µM; CC50 (SK-MEL-5; [17]): 40.8 µM; GI50 [9]: 14.6 µM; CC50 [9, 17]: > 100 µM; GI50 [10]: 2.17 µM; LC50 [10]: 63.9 µM; GI50 (IGROV-1): 10.4 µM; CC50 (IGROV-1; [17]): > 100 µM; GI50 [11]: 6.03 µM; LC50 [11]: > 100 µM; GI50 [12]: 3.55 µM; CC50 [12, 17]: > 100 µM; GI50 [13]: 2.78 µM; CC50 [13, 17]: > 100 µM; GI50 [14]: 5.15 µM; CC50 [14, 17]: > 100 µM; GI50 (DU-145): 8.45 µM; CC50 (DU-145; [17]): > 100 µM; GI50 (MCF7): 2.81 µM; CC50 (MCF7; [17]): > 100 µM; GI50 (MDA-MB-231): 5.81 µM; LC50 (concentration killing 50% of cells) (MDA-MB-231): 55.7 µM; GI50 [15]: 2.35 µM; CC50 [15, 17]: > 100 µM; GI50 [16]: 3.79 µM; CC50 [16, 17]: 53.9 µM; GI50 (T47D): 5.36 µM; CC50 (T47D; [17]): > 100 µM; GI50 (MDA-MB-468): 1.65 µM; LC50 (MDA-MB-468): > 100 µM

From ChEMBL document CHEMBL3407460, “Synthesis of novel thiazole-based 8,9-dihydro-7H-pyrimido[4,5-b][1,4]diazepines as potential antitumor and antifungal agents” (2015)
